Screens: PubChem BioAssay, several laboratories
Shown are actives, neighbours in structure and some others; about 1.6% of the full set was active somewhere.
RAD52 inh – RAD52 DNA annealing inhibitors, primary screen, biochemical, FRET, single point, set 2. AID 651710, 2012. inhibition, % at 18.7 µM. recombinant RAD52 DNA annealing, FRET fluorescence. DNA repair protein RAD52 homolog (Homo sapiens), P43351. 360,000 compounds, 0.46% hits;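 active = every replicate showing at least 50% inhibition; inconclusive = mean inhibition at least 50% but not in every replicate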
RAD54 branch – inhibitors of human RAD54 branch migration, primary screen, biochemical, fluorescence, single point; inhibition, % at 10.4 µM; AID 602329, 2012; RAD54 Holliday junction branch migration, FAM/BHQ fluorescence; 360,000 compounds, 0.14% hits;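 active = mean normalized replicate activity at least 40 and at least half of replicates scoring 40 or more; inconclusive = only one of the two criteria met; inactive = mean below 40 and under half of replicates reaching 40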;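 also: inhibitors cause a drop in the FAM fluorescence signal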
Apaf-1 inh – inhibitors of human Apaf-1 apoptosome, primary screen, biochemical, DEVD-Rh110 fluorescence, uHTS; Apoptotic protease-activating factor 1 (Homo sapiens), O14727; reconstituted apoptosome caspase-3 activity; inhibition, % at 20 µM; 330,000 compounds, 0.71% hits; AID 489030, 2010; active = inhibition of at least 40% at 20 µM
Target sequence (O14727 whole entry, looked up): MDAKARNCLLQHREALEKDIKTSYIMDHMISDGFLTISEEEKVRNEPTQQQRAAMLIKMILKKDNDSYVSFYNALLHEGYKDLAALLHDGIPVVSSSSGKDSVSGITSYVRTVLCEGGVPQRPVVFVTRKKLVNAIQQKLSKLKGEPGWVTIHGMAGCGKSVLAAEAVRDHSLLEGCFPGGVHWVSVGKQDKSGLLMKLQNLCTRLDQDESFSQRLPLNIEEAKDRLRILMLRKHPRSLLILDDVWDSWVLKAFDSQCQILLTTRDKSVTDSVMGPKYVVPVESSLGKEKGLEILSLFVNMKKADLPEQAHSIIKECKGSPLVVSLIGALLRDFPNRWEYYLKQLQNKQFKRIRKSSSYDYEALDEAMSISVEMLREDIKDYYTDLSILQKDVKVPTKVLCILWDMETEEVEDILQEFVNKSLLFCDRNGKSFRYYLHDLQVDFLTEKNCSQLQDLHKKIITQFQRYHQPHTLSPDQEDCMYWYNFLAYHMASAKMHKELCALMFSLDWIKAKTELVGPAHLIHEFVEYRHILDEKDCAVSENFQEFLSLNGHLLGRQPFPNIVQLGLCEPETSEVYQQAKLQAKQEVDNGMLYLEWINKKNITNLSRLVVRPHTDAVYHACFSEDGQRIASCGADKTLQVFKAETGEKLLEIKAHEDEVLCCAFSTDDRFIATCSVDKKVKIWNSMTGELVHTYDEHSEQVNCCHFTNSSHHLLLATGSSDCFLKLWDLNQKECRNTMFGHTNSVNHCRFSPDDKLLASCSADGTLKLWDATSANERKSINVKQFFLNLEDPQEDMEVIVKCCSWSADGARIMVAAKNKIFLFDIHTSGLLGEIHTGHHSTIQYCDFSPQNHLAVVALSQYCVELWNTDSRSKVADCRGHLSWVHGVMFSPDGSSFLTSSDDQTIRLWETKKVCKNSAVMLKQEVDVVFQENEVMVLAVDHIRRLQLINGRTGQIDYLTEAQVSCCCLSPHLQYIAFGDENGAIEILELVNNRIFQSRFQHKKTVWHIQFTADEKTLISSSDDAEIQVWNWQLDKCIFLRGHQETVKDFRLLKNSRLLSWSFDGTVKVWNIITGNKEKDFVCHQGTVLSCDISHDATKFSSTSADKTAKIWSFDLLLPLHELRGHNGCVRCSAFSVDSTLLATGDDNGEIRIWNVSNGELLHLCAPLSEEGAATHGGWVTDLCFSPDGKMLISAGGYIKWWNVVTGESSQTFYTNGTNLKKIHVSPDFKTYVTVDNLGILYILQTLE
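Assay system: Apoptosome proteins | Medium: pH 7.5 Hepes buffer with CHAPS, BSA, DTT | Also added: Cytochrome c and DEVD-Rh110 substrate | Times: 30 min plus 50 min, RT | Detection: Rhodamine 110 fluorescence at Ex 480/Em 540 nm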
FID counter – compounds displacing fluorescent DNA intercalator, primary screen, artefact control for HCV NS3 helicase inhibitor project, biochemical, FID fluorescence | 290,000 compounds, 0.17% hits | DNA fluorescent intercalator displacement | AID 1845, 2009 | inhibition, % at 7.9 µM; in the data active = inhibition above about 37%;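 also: higher means more ethidium bromide displaced from hairpin DNA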
Neddyl block – inhibitors of cullin neddylation, primary screen, biochemical, TR-FRET, uHTS, NAE and Ubc12. NEDD8-conjugating enzyme Ubc12 (Homo sapiens) + NEDD8-activating enzyme E1 regulatory …. calls only at 25 µM. 360,000 compounds, 0.58% hits; in the data active = inhibition above about 36%
UBC13 inh – UBC13 polyubiquitin chain formation inhibitors, primary screen, biochemical, TR-FRET, uHTS | Ubiquitin-conjugating enzyme E2 N (Homo sapiens), P61088 | inhibition, % at 20 µM | 330,000 compounds, 0.47% hits | AID 485273, 2010; in the data active = inhibition above about 45%, passing the limit was not always enough; inconclusive = no clear call, values can overlap the other calls
RAD52 DNA ctr – DNA-binding compounds via dye displacement, dose response, artefact control for RAD52 inhibitor project, biochemical, fluorescence polarization, cherry-pick; shares compounds with RAD52 inh; Salmon sperm DNA/acridine orange FP displacement; AC50, µM; AID 652128, 2013; 1,000 compounds, 8% hits;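 active = fitted half-maximal concentration for signal loss at or below twice the highest dose tested, in every separate run, actives reach about 64 µM in these data; inconclusive = runs disagree, or flat partial signal loss, or poor fit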
Of the large screens only hits and unclear results are named; the others gave an inactive call (follow-up assays come after a bar, where shown).

COCCNc1nc2cc(-c3ccsc3)sc2c(=O)n1C	none (no result: Apaf-1 inh, FID counter, UBC13 inh)
Cc1ccc(-c2n[nH]c(=S)n2/N=C/C=C/c2ccccc2[N+](=O)[O-])cc1	none (no result: RAD52 inh)
CN(C)CCCNc1nc2cc(-c3ccsc3)sc2c(=O)n1C	RAD52 inh 52 (no result: Apaf-1 inh, FID counter, UBC13 inh) | RAD52 DNA ctr inactive
Cc1nc2sccn2c(=O)c1CCN1CCC(=C(c2ccccc2)c2ccc(F)cc2)CC1	Apaf-1 inh 42 (no result: RAD52 inh, RAD54 branch, Neddyl block)
CCc1nc2ccc(C(=O)Nc3cc(-c4ccccc4)ccc3OC)cn2c1N(CCN(C)C)CC1CC1	RAD52 inh 63 (no result: Apaf-1 inh, FID counter, UBC13 inh) | RAD52 DNA ctr inactive
C[C@@H]1CCCCCCCCC(=O)OCCN(C(=O)OC(C)(C)C)[C@H](C)CCCCCCCCC(=O)OCCN1C(=O)OC(C)(C)C	none (no result: FID counter)
CCCNC(=O)[C@@H]1[C@@H](CO)[C@@H]2Cn3c(ccc(C4=CCCC4)c3=O)[C@H]1N2CCC(F)(F)F	none (no result: Apaf-1 inh, FID counter, Neddyl block, UBC13 inh)
O=C1c2cccc3cccc(c23)C(=O)N1CC1CCN(S(=O)(=O)c2ccccc2)CC1	none (no result: Apaf-1 inh, FID counter, UBC13 inh)
CCOc1ccc(CNc2ccc(N3CCOCC3)c(C(=O)O)c2)cc1	none (no result: RAD52 inh)
CC(OC(=O)/C=C/c1cccc(F)c1)C(=O)NC1CCCCC1C (stereo not drawn)	none
CC(=O)N1CCN(c2ccc(Nc3ncnc4c3oc3ccccc34)cc2)CC1	none (no result: RAD52 inh)
CC(C)Oc1ccc(C(=O)N/N=C/c2ccc(-c3ccc(S(=O)(=O)Nc4ncccn4)cc3)o2)cc1	Neddyl block active (no result: RAD52 inh, RAD54 branch)
S=c1[nH]nc(-c2ccncc2)n1/N=C/C=C/c1ccco1	none (no result: RAD54 branch)
O=C(c1ccc2c(c1)OCO2)N1CC(=O)N2[C@H](CO)[C@@H](c3ccc(C#CC4CCCC4)cc3)[C@@H]2C1	none (no result: RAD54 branch, Apaf-1 inh, FID counter, Neddyl block, UBC13 inh)
COc1ccc(S(=O)(=O)Nc2ccc3c(c2)C(=O)N([C@@H](C)CO)C[C@@H](C)[C@H](CN(C)C(=O)Nc2ccc(C(F)(F)F)cc2)OCCCC[C@H](C)O3)cc1	none (no result: Apaf-1 inh, FID counter, Neddyl block, UBC13 inh)
c1ccc2c(c1)ccc1nnc(SCc3ccc4c(c3)OCCO4)n12	none
CCN(CCN(C)C)C(=O)c1ccc2c(c1NCCO)C(=O)c1ccccc1C2=O	RAD52 inh 58 (no result: RAD54 branch) | RAD52 DNA ctr 58µM
Cc1cc(N2CCN(C)CC2)nc2ccc(NC(=S)NCc3cccs3)cc12	RAD52 inh 63 | RAD52 DNA ctr inactive
CN(C)CCNC(=O)c1cccc(-c2cnc3c(NC=O)cc(/C=C/c4ccccc4)cn23)c1	RAD52 inh 80 (not shown: Apaf-1 inh, FID counter, Neddyl block, UBC13 inh) | RAD52 DNA ctr inactive
CCOC(=O)c1cc2c(nc1N)CCCC2	none (not shown: RAD54 branch, Neddyl block)
Cc1noc(C)c1S(=O)(=O)N(C)C[C@@H]1OCCCC[C@H](C)Oc2ccc(NS(=O)(=O)c3ccc(F)cc3)cc2C(=O)N([C@@H](C)CO)C[C@H]1C	none (no result: RAD52 inh, Apaf-1 inh, FID counter, Neddyl block, UBC13 inh)
CC(C)(C)NC(=O)COC(=O)c1ccccc1Nc1ccc(SC(F)F)cc1	none (no result: RAD52 inh)
N#Cc1ccc(N)cc1OCCCN1CCCCC1	RAD52 inh 86 (no result: Apaf-1 inh, FID counter, UBC13 inh) | RAD52 DNA ctr inactive
CCSc1ccc(-c2cc(NC=O)c3ncc(-c4cccc(C(=O)NCCN(C)C)c4)n3c2)cc1	RAD52 inh 66 (no result: Apaf-1 inh, FID counter, UBC13 inh) | RAD52 DNA ctr inactive
O=C(C[C@@H]1CC[C@@H]2[C@H](COC[C@H](O)CN2C(=O)c2ccc(F)cc2)O1)NC1Cc2ccccc2C1	none (no result: Apaf-1 inh, FID counter, Neddyl block, UBC13 inh)
CC(C)CN(CC(C)C)c1nc(N)c(C#N)c(CC#N)c1C#N	Neddyl block active (not shown: RAD52 inh)
CC(=O)Nc1cc(-c2cccc(C(=O)NCCN(C)C)c2)cn2c(-c3cccc(C(F)(F)F)c3)cnc12	RAD52 inh 86 (no result: Apaf-1 inh, FID counter, UBC13 inh) | RAD52 DNA ctr inactive
CN(C)CCc1cc2c(c3c1ccc1ccccc13)OCO2	RAD52 inh 100, RAD54 branch 95, FID counter 43, UBC13 inh inconclusive | RAD52 DNA ctr 37µM
